Assay results published in ChEMBL document CHEMBL1914368, “Imidazo[1,5-a]quinoxalines as irreversible BTK inhibitors for the treatment of rheumatoid arthritis” (Bioorg Med Chem Lett, 2011).
Active and inactive are the calls of the source. The rule behind the calls is not given here.

Legend:
[1] = biological target: T1, Tyrosine-protein kinase Lyn (Homo sapiens, UniProt P07948); assay: Inhibition of LYN-A expressed in Sf9 cells after 60 mins by TR-FRET Assay
[2] = biological target: Tyrosine-protein kinase Lck (Homo sapiens, UniProt P06239); assay: Inhibition of C-terminal His6-tagged human full-length LCK expressed in Sf9 cells after 60 mins by TR-FRET Assay
Sequence of Tyrosine-protein kinase Lck (P06239 whole entry): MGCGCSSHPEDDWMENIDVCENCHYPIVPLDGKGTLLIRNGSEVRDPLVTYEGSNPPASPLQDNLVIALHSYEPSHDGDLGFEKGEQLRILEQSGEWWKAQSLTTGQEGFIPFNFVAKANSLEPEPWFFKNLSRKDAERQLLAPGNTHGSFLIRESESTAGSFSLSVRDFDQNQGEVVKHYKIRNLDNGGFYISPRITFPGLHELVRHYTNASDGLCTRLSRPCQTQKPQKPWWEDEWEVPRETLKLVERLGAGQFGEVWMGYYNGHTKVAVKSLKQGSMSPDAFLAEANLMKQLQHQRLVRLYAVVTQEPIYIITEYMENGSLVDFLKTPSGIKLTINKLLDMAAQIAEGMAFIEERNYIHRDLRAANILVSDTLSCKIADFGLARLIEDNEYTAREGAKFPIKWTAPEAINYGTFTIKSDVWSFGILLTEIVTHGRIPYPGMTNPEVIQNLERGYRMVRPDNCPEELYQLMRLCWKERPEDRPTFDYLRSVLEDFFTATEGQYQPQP

[3] = biological target: T2, Tyrosine-protein kinase BTK (Homo sapiens, UniProt Q06187); assay: Inhibition of human full-length BTK expressed in Sf9 cells using FAM-Srctide peptide as substrate preincubated for 60 mins measured after 60 mins by TR-FRET Assay
T2 sequence (Q06187 whole entry): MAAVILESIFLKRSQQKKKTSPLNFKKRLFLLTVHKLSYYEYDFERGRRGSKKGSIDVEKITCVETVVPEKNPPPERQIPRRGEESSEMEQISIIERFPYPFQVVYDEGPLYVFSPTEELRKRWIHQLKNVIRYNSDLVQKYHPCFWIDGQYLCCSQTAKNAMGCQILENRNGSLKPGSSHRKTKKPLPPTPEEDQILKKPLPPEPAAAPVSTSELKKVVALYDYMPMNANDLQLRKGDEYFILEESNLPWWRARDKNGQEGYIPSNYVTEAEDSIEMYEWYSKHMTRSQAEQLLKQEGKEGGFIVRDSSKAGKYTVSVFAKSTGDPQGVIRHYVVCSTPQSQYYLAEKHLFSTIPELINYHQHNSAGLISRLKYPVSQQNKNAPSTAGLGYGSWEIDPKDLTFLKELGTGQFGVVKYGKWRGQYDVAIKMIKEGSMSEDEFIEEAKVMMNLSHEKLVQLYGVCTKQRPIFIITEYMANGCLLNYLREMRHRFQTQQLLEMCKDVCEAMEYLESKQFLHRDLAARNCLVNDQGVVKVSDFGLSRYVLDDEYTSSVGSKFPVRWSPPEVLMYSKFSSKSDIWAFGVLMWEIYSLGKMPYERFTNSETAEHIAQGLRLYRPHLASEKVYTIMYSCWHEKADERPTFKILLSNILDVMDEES
Outline: (§1)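 The compound was pre-incubated with the kinase before the enzymatic reaction was started. IC50 values are averages of two or more determinations.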

[4] = biological target: T1, Tyrosine-protein kinase Lyn; assay: Inhibition of LYN-A expressed in Sf9 cells preincubated for 60 mins measured after 60 mins by TR-FRET Assay; outline: as §1
[5] = biological target: T2, Tyrosine-protein kinase BTK; assay: Inhibition of BTK autophosphorylation at PY223 in human Ramos B cells after 20 mins by Western blot analysis; format: cell-based
[6] = AUC (0 to infinity) in mouse at 10 mg/kg, po; format: ADME, organism-based; parameters: time infinity, dose 10 mg/kg, route oral; settings: plasma
[7] = Half life in mouse at 10 mg/kg, po; format: ADME, organism-based; parameters: dose 10 mg/kg, route oral; settings: in vivo
[8] = biological target: Protein-tyrosine kinase 6 (Homo sapiens) (UniProt Q13882); assay: Inhibition of BRK relative to control; settings: concentration not given here
Sequence of Protein-tyrosine kinase 6 (Homo sapiens) (Q13882 whole entry, looked up): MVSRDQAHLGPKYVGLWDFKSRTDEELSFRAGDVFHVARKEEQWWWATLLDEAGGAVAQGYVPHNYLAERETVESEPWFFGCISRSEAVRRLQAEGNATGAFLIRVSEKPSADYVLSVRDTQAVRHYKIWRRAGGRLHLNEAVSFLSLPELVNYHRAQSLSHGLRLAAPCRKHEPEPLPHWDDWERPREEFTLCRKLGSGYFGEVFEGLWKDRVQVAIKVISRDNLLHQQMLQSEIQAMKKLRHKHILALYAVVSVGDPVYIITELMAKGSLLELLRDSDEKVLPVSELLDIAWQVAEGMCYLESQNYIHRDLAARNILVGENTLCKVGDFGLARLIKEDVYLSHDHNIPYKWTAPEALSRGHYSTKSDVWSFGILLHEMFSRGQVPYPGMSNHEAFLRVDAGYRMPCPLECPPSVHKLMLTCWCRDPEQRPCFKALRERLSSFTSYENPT

[9] = tested on: Mus musculus; assay: Antiarthritic activity in DBA/1 JBomTac mouse collagen-induced arthritis model assessed as inhibition of disease progression at 10 mg/kg, po qd measured on day 7 to 22; format: functional, organism-based; parameters: dose 10 mg/kg
Outline: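 Semi-therapeutic collagen-induced arthritis model. Blinded paw scoring used a 0–4 scale, reported as mean and SEM. Comparison to vehicle used Student's t-test, P <0.05.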

[10] = biological target: Tyrosine-protein kinase ABL2 (Homo sapiens) (UniProt P42684); assay: Inhibition of ABL2 relative to control; settings: concentration not given here
[11] = biological target: T2, Tyrosine-protein kinase BTK; assay: Inhibition of BTK relative to control
[12] = biological target: Serine/threonine-protein kinase Chk1 (Homo sapiens) (UniProt O14757); assay: Inhibition of CHEK1 relative to control; settings: concentration not given here
Sequence of Serine/threonine-protein kinase Chk1 (Homo sapiens) (O14757 whole entry): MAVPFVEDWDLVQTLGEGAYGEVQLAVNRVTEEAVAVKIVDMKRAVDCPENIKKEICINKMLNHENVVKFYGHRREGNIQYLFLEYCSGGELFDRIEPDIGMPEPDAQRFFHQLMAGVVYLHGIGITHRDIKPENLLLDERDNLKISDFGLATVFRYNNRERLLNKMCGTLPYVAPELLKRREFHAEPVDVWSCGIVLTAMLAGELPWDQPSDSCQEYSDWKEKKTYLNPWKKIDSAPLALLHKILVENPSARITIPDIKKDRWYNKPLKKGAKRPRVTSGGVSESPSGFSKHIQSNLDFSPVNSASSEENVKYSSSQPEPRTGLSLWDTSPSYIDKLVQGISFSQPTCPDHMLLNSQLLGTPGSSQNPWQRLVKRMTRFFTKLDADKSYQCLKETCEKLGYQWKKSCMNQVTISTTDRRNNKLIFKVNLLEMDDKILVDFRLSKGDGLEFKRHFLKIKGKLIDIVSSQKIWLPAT

[13] = biological target: Tyrosine-protein kinase CSK (Homo sapiens) (UniProt P41240); assay: Inhibition of CSK relative to control; settings: concentration not given here
[14] = biological target: Receptor tyrosine-protein kinase erbB-4 (Homo sapiens, UniProt Q15303); assay: Inhibition of HER4 relative to control; settings: concentration not given here
[15] = biological target: Receptor-type tyrosine-protein kinase FLT3 (Homo sapiens) (UniProt P36888); assay: Inhibition of FLT3 relative to control; settings: concentration not given here
[16] = biological target: Tyrosine-protein kinase FRK (Homo sapiens, UniProt P42685); assay: Inhibition of FRK relative to control
Sequence of Tyrosine-protein kinase FRK (P42685 whole entry): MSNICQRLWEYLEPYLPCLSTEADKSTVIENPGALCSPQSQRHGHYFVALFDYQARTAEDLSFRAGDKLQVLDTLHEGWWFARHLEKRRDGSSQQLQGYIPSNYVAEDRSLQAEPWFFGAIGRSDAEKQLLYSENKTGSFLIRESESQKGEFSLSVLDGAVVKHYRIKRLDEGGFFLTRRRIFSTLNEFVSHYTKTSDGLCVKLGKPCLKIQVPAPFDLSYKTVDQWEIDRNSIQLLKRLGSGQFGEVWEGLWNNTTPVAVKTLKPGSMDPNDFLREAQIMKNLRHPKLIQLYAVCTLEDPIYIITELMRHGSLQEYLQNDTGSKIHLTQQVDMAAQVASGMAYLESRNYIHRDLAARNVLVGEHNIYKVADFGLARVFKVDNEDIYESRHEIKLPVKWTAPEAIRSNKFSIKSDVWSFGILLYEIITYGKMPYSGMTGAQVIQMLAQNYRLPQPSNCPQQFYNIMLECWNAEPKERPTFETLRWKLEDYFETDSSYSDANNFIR

[17] = biological target: Interleukin-1 receptor-associated kinase 4 (Homo sapiens) (UniProt Q9NWZ3); assay: Inhibition of IRAK4 relative to control; settings: concentration not given here
[18] = biological target: Tyrosine-protein kinase ITK/TSK (Homo sapiens) (UniProt Q08881); assay: Inhibition of ITK relative to control; settings: concentration not given here
[19] = biological target: Tyrosine-protein kinase JAK3 (Homo sapiens) (UniProt P52333); assay: Inhibition of JAK3 relative to control; settings: concentration not given here
[20] = biological target: Vascular endothelial growth factor receptor 2 (Homo sapiens) (UniProt P35968); assay: Inhibition of KDR relative to control; settings: concentration not given here
[21] = biological target: Mitogen-activated protein kinase 10 (Homo sapiens) (UniProt P53779); assay: Inhibition of JNK3 relative to control; settings: concentration not given here
[22] = biological target: Mitogen-activated protein kinase 3 (Homo sapiens) (UniProt P27361); assay: Inhibition of MAPK3 relative to control; settings: concentration not given here
Sequence of Mitogen-activated protein kinase 3 (Homo sapiens) (P27361 whole entry): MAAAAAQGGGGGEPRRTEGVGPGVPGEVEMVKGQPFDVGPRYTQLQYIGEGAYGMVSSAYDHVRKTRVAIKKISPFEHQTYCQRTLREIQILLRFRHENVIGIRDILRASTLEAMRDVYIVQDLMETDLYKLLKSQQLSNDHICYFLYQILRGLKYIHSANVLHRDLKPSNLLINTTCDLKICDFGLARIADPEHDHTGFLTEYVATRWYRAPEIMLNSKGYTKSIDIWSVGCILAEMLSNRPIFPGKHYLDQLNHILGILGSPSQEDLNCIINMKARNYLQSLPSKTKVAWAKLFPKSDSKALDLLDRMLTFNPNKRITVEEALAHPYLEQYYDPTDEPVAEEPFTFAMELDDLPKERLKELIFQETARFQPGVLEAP

[23] = biological target: Mitogen-activated protein kinase 8 (Homo sapiens) (UniProt P45983); assay: Inhibition of MAPK8 relative to control; settings: concentration not given here
Sequence of Mitogen-activated protein kinase 8 (Homo sapiens) (P45983 whole entry): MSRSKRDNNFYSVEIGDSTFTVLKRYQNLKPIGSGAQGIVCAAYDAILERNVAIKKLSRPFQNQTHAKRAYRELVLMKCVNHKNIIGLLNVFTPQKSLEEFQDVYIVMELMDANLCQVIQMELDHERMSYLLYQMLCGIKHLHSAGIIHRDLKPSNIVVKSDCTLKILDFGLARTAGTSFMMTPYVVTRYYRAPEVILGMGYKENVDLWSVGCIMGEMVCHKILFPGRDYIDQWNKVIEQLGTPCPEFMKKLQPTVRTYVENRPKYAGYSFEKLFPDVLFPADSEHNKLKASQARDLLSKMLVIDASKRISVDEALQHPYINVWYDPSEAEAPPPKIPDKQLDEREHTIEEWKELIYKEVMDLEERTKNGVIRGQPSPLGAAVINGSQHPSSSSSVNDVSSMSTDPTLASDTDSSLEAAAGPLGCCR

[24] = biological target: Hepatocyte growth factor receptor (Homo sapiens) (UniProt P08581); assay: Inhibition of MET relative to control; settings: concentration not given here
[25] = tested on: Hepatocyte growth factor receptor (Homo sapiens), P08581 [M1250T]; assay: Inhibition of MET M1250T mutant relative to control; settings: concentration not given here
[26] = biological target: Serine/threonine-protein kinase Nek2 (Homo sapiens) (UniProt P51955); assay: Inhibition of NEK2 relative to control; settings: concentration not given here
[27] = biological target: Platelet-derived growth factor receptor beta (Homo sapiens) (UniProt P09619); assay: Inhibition of PDGFRbeta relative to control; settings: concentration not given here
Sequence of Platelet-derived growth factor receptor beta (Homo sapiens) (P09619 whole entry): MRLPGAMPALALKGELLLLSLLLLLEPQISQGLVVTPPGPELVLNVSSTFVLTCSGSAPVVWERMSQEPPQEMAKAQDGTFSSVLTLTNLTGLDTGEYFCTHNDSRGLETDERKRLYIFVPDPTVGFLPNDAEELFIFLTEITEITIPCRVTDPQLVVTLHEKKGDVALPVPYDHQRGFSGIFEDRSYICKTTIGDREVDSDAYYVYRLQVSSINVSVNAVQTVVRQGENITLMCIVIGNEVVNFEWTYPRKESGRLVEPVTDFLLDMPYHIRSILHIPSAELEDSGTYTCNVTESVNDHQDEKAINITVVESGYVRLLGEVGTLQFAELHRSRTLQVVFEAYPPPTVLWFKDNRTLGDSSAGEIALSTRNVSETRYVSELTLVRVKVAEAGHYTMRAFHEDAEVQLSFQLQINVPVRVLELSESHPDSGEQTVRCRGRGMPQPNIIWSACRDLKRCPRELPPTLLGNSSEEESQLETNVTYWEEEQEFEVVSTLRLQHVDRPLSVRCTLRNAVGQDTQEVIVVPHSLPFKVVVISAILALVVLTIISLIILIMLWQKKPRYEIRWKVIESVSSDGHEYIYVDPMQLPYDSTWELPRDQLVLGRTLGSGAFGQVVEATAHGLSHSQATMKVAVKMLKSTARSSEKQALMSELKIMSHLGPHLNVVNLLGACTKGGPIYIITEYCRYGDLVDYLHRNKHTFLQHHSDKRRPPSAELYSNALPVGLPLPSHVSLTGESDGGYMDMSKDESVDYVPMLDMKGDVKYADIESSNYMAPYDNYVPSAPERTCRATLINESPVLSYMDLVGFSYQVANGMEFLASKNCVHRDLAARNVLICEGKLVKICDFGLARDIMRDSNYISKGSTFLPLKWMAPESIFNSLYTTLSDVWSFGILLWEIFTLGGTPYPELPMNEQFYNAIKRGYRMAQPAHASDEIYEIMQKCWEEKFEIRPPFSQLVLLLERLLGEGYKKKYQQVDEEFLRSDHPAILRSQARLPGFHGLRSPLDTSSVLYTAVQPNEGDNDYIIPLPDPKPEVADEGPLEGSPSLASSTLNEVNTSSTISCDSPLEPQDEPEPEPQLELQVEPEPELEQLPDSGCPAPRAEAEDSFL

[28] = biological target: 3-phosphoinositide-dependent protein kinase 1 (Homo sapiens) (UniProt O15530); assay: Inhibition of PDK1 relative to control; settings: concentration not given here
[29] = biological target: Phosphatidylinositol 4-phosphate 3-kinase C2 domain-containing subunit beta (Homo sapiens) (UniProt O00750); assay: Inhibition of PI3K-C2 beta relative to control; settings: concentration not given here
[30] = biological target: Serine/threonine-protein kinase PLK1 (Homo sapiens) (UniProt P53350); assay: Inhibition of PLK1 relative to control; settings: concentration not given here
[31] = biological target: cAMP-dependent protein kinase catalytic subunit alpha (Homo sapiens) (UniProt P17612); assay: Inhibition of PRKACA relative to control; settings: concentration not given here
[32] = biological target: Protein kinase C alpha type (Homo sapiens) (UniProt P17252); assay: Inhibition of PRKCA relative to control; settings: concentration not given here
[33] = biological target: Ribosomal protein S6 kinase alpha-1 (Homo sapiens) (UniProt Q15418); assay: Inhibition of RSK1 relative to control; settings: concentration not given here
[34] = biological target: Tyrosine-protein kinase Tec (Homo sapiens) (UniProt P42680); assay: Inhibition of TEC relative to control; settings: concentration not given here
[35] = biological target: Angiopoietin-1 receptor (Homo sapiens) (UniProt Q02763); assay: Inhibition of TEK relative to control; settings: concentration not given here

T1 sequence (P07948 whole entry): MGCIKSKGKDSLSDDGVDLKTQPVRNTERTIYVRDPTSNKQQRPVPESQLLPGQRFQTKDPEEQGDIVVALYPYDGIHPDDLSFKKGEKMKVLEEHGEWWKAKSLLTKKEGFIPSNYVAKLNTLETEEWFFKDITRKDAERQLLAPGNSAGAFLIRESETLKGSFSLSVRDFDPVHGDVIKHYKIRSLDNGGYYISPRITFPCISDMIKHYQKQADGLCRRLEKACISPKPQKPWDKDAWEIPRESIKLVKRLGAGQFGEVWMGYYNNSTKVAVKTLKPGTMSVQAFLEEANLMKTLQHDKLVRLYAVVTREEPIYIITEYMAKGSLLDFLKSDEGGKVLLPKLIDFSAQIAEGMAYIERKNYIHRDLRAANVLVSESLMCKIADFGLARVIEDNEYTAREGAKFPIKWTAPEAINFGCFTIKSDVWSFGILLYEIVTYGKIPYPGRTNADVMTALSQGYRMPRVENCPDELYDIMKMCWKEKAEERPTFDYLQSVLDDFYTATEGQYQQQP

Cc1ccccc1Nc1nc2cc(F)c(N(C)C(=O)/C=C/CN(C)C)cc2n2cncc12
IC50 [1]: 624 nM | IC50 [2]: 772 nM | IC50 [3]: 0.7 nM | IC50 [4]: 353 nM | IC50 [5]: 48 nM | AUC(0-inf) [6]: 876 ng·h/mL | half-life [7]: 2 h | inhibition [8]: -4% | Activity [9]: Active | inhibition [10]: 65% | IC50 [11]: 3.31 nM | inhibition [12]: 8% | inhibition [13]: 15% | inhibition [14]: 101% | inhibition [15]: -8% | IC50 [16]: 611 nM | inhibition ([16]; concentration not given here): 60% | inhibition [17]: 10% | inhibition [18]: 5% | inhibition [19]: -4% | inhibition [20]: 7% | inhibition [21]: 0% | inhibition [22]: 1% | inhibition [23]: -3% | inhibition [24]: -1% | inhibition [25]: 5% | inhibition [26]: 10% | inhibition [27]: 2% | inhibition [28]: 7% | inhibition [29]: 11% | inhibition [30]: 4% | inhibition [31]: 11% | inhibition [32]: -6% | inhibition [33]: 0% | inhibition [34]: 42% | inhibition [35]: 13%
